# Assay results as given in ChEMBL document CHEMBL4680111, “Target Validation and Identification of Novel Boronate Inhibitors of the Plasmodium falciparum Proteasome” (J Med Chem, 2018).
# Calls of active or inactive are those of the source. The calls are words filed in the database; no cut-off is given here.
# Assays:
# Plasmodium falciparum [1] = experiment: Inhibition of Plasmodium falciparum 20S proteasome beta 5 subunit chymotrypsin-like activity using fluorogenic peptide Ac-WLA-AMC as substrate in presence of PA28alpha at 0.8 uM measured over 5 hrs by fluorescence microplate reader assay
# Plasmodium falciparum [2] = experiment: Inhibition of Plasmodium falciparum 20S proteasome beta 2 subunit trypsin-like activity using fluorogenic peptide Ac-WLR-AMC as substrate in presence of PA28alpha at 0.8 uM measured over 5 hrs by fluorescence microplate reader assay
# Plasmodium falciparum [3] = experiment: Inhibition of Plasmodium falciparum 20S proteasome beta 1 subunit caspase-like activity using fluorogenic peptide Ac-nLPnLD-AMC as substrate in presence of PA28alpha at 0.8 uM measured over 5 hrs by fluorescence microplate reader assay
# [4] = test system: Plasmodium falciparum 3D7; experiment: Inhibition of 20S proteasome beta 5 subunit in bortezomib-resistant Plasmodium falciparum 3D7 assessed as inhibition of BMV037 probe labeling at 1 to 10 uM incubated for 1 hr by SDS-PAGE analysis; conditions: dose 1-10 µM
# [5] = biological target: T1, Proteasome subunit beta type-9 (Homo sapiens, UniProt P28065); experiment: Inhibition of human 20S immunoproteasome beta 1 subunit caspase-like activity using fluorogenic peptide Ac-nLPnLD-AMC as substrate in presence of PA28alpha incubated for 1 to 2 hrs by fluorescence microplate reader assay
# T1 sequence (P28065 whole entry): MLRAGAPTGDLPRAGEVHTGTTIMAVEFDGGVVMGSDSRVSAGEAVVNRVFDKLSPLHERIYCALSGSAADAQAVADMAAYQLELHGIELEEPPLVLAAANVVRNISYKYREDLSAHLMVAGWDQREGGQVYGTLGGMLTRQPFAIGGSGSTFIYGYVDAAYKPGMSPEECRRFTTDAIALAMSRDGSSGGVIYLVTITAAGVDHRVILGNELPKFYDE
# [6] = Inhibition of Plasmodium falciparum 20S proteasome beta 1 subunit caspase-like activity using fluorogenic peptide Ac-nLPnLD-AMC as substrate in presence of PA28alpha incubated for 1 to 2 hrs by fluorescence microplate reader assay
# Plasmodium falciparum [7] = experiment: Antiplasmodial activity against sorbitol synchronized ring stage Plasmodium falciparum 3D7 assessed as reduction in parasitemia incubated for 72 hrs by Syto-61 staining dye based flow cytometry analysis; format: functional; conditions: read-out: LD50 (the source's name)
# In short: (§1)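 Sorbitol-treated ring-stage parasites in O+ human erythrocytes were incubated with compound for 72 h, and viability was read in the second cycle. Read-out was Syto-61 (2 µM) flow cytometry of parasitemia, normalized to untreated and 2 µM DHA-killed controls. Mean ± SEM of three independent experiments.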
# [8] = Inhibition of Plasmodium falciparum 20S proteasome beta 2 subunit trypsin-like activity using fluorogenic peptide Ac-WLR-AMC as substrate in presence of PA28alpha incubated for 1 to 2 hrs by fluorescence microplate reader assay
# Plasmodium falciparum [9] = experiment: Antiplasmodial activity against DHA-sensitive and sorbitol synchronized ring stage forms of Plasmodium falciparum Cam3.II^rev expressing K13 wild-type genotype assessed as reduction in parasitemia incubated for 3 hrs by pulse exposure based Syto-61 staining dye based flow cytometry analysis; format: functional; conditions: read-out: LD50 (the source's name)
# In short: (§2)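 Tightly synchronized early-ring parasites (1-3 h post-invasion) exposed to compound for 3 h, then viability assessed in the next cycle. Cells stained with 2 µM Syto-61 and parasitemia read by flow cytometry, normalized to untreated and kill controls (2 µM DHA, 48-72 h). Mean ± SEM of three independent experiments.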
# [10] = biological target: T2, Proteasome subunit beta type-10 (Homo sapiens, UniProt P40306); experiment: Inhibition of human 20S immunoproteasome beta 2 subunit trypsin-like activity using fluorogenic peptide Ac-WLR-AMC as substrate in presence of PA28alpha incubated for 1 to 2 hrs by fluorescence microplate reader assay
# T2 sequence (P40306 whole entry): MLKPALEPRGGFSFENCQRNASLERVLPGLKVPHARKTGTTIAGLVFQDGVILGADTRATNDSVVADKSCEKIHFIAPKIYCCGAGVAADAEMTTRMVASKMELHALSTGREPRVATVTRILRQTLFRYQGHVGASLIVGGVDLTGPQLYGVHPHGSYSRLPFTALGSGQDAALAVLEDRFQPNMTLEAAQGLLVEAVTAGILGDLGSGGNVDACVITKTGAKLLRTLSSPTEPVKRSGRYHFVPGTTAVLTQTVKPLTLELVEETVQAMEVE
# [11] = biological target: T3, Proteasome subunit beta type-8 (Homo sapiens, UniProt P28062); experiment: Inhibition of human 20S immunoproteasome beta 5 subunit chymotrypsin-like activity using fluorogenic peptide Ac-WLA-AMC as substrate in presence of PA28alpha incubated for 1 to 2 hrs by fluorescence microplate reader assay
# T3 sequence (P28062 whole entry): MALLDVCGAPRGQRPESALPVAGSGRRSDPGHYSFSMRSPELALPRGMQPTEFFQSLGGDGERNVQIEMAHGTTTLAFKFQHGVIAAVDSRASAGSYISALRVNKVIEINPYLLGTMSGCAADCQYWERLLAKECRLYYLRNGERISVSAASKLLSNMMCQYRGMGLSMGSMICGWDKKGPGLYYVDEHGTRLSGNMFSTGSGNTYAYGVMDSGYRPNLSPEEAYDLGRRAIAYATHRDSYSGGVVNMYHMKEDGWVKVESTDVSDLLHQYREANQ
# [12] = Inhibition of Plasmodium falciparum 20S proteasome beta 5 subunit chymotrypsin-like activity using fluorogenic peptide Ac-WLA-AMC as substrate in presence of PA28alpha incubated for 1 to 2 hrs by fluorescence microplate reader assay
# [13] = Selectivity index, ratio of LD50 for cytotoxicity against human HepG2 cells to LD50 for antiplasmodial activity against Plasmodium falciparum 3D7 sorbitol-treated ring stage; format: toxicity, cell-based; conditions: read-out: Selectivity Index
# [14] = biological target: T4, Proteasome subunit beta type-6 (Homo sapiens, UniProt P28072); experiment: Inhibition of human 20S constitutive proteasome beta 1 subunit caspase-like activity using fluorogenic peptide Ac-nLPnLD-AMC as substrate in presence of PA28alpha incubated for 1 to 2 hrs by fluorescence microplate reader assay
# T4 sequence (P28072 whole entry): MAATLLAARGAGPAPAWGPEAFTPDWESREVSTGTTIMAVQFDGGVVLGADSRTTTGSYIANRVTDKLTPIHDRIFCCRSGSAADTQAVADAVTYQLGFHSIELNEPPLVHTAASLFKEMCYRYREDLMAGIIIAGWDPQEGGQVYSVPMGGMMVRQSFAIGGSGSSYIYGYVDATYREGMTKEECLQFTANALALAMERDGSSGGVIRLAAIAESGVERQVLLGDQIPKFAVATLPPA
# [15] = biological target: T5, Proteasome subunit beta type-7 (Homo sapiens, UniProt Q99436); experiment: Inhibition of human 20S constitutive proteasome beta 2 subunit trypsin-like activity using fluorogenic peptide Ac-WLR-AMC as substrate in presence of PA28alpha incubated for 1 to 2 hrs by fluorescence microplate reader assay
# T5 sequence (Q99436 whole entry): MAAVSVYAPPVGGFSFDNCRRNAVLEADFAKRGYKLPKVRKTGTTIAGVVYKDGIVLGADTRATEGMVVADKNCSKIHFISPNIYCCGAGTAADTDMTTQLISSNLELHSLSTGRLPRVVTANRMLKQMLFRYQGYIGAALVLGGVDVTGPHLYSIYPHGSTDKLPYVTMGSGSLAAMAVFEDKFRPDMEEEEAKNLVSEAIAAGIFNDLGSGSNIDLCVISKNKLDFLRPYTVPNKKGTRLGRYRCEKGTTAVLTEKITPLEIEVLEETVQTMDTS
# Plasmodium falciparum [16] = experiment: Antiplasmodial activity against DHA-resistant and sorbitol synchronized ring stage forms of Plasmodium falciparum Cam3.II^R539T expressing K13 mutant assessed as reduction in parasitemia incubated for 3 hrs by pulse exposure based Syto-61 staining dye based flow cytometry analysis; format: functional; conditions: read-out: LD50 (the source's name); in short: as §2
# [17] = biological target: T6, Proteasome Macropain subunit MB1 (Homo sapiens, UniProt P28074); experiment: Inhibition of human 20S constitutive proteasome beta 5 subunit chymotrypsin-like activity using fluorogenic peptide Ac-WLA-AMC as substrate in presence of PA28alpha incubated for 1 to 2 hrs by fluorescence microplate reader assay
# T6 sequence (P28074 whole entry): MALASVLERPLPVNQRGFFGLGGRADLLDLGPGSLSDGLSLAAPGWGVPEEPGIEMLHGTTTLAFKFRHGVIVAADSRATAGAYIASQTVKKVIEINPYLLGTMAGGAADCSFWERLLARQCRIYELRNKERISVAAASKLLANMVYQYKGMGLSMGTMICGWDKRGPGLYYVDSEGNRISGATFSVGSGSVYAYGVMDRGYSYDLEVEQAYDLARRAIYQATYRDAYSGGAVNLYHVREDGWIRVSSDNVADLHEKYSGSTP
# [18] = biological target: T7, Proteasome component C5 (Homo sapiens) (UniProt P20618); experiment: Inhibition of human 20S constitutive proteasome beta 1 subunit assessed as inhibition of BMV037 probe labeling at 1 to 10 uM incubated for 1 hr by SDS-PAGE analysis; conditions: dose 1-10 µM
# T7 sequence (whole entry): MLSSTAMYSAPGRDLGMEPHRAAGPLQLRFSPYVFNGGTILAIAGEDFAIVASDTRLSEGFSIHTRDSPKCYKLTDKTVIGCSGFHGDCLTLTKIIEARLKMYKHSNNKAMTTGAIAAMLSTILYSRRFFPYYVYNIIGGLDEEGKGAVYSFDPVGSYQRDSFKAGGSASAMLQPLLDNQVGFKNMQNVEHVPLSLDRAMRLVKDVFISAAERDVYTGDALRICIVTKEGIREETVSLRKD
# In short: (§3)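 Purified human constitutive 20S (20 nM) was treated with compound at 37°C for 1 h, then labelled with 10 µM BMV037 at 37°C for 2 h. Samples were run on 10% Bis-Tris gel with MOPS buffer, and active subunits were detected by Cy5 fluorescence scan.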
# Plasmodium falciparum [19] = experiment: Inhibition of proteasome in Plasmodium falciparum trophozoite stage transfected with GFP-DD assessed as reduction in GFP-DD fusion protein degradation at 0.02 to 0.5 uM incubated for 3 hrs in absence of Shield-1 by Western blot analysis; conditions: dose 0.02-0.5 µM
# In short: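 GFP-DD reporter parasites were held in Shield-1 for 24 h, washed out, then treated as trophozoites (5% hematocrit, 5% parasitemia) with compound for 3 h at 37°C. […] Representative of four independent experiments.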
# [20] = test system: Plasmodium falciparum 3D7; experiment: Inhibition of 20S proteasome beta 1 subunit from bortezomib resistant Plasmodium falciparum 3D7 trophozoite infected erythrocytes assessed as inhibition of BMV037 probe labeling at 1 to 10 uM incubated for 1 hr by SDS-PAGE analysis; conditions: dose 1-10 µM
# [21] = biological target: T8, Proteasome subunit beta type-8 (Homo sapiens) (UniProt P28062); experiment: Inhibition of human 20S immunoproteasome beta 5 subunit assessed as inhibition of BMV037 probe labeling at 1 to 10 uM incubated for 1 hr by SDS-PAGE analysis; conditions: dose 1-10 µM
# T8 sequence (whole entry): T3 sequence (P28062 whole entry)
# In short: (§4)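 Purified human immuno-20S (20 nM) was incubated with compound at 37°C for 1 h, then labelled with 10 µM BMV037 at 37°C for 2 h. Samples were run on 4-12% Bis-Tris gel with MES buffer, and active subunits were visualised by Cy5 fluorescence.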
# [22] = biological target: T9, Proteasome subunit beta type-9 (Homo sapiens) (UniProt P28065); experiment: Inhibition of human 20S immunoproteasome beta 1 subunit assessed as inhibition of BMV037 probe labeling at 1 to 10 uM incubated for 1 hr by SDS-PAGE analysis; conditions: dose 1-10 µM; in short: as §4
# T9 sequence (whole entry): T1 sequence (P28065 whole entry)
# [23] = test system: Plasmodium falciparum 3D7; experiment: Inhibition of 20S proteasome beta 5 subunit from bortezomib resistant Plasmodium falciparum 3D7 trophozoite infected erythrocytes assessed as inhibition of BMV037 probe labeling at 1 to 10 uM incubated for 1 hr by SDS-PAGE analysis; conditions: dose 1-10 µM
# [24] = biological target: T10, Proteasome Macropain subunit MB1 (Homo sapiens) (UniProt P28074); experiment: Inhibition of human 20S constitutive proteasome beta 5 subunit assessed as inhibition of BMV037 probe labeling at 1 to 10 uM incubated for 1 hr by SDS-PAGE analysis; conditions: dose 1-10 µM; in short: as §3
# T10 sequence (whole entry): T6 sequence (P28074 whole entry)
# Plasmodium falciparum [25] = experiment: Antiplasmodial activity against sorbitol synchronized ring stage bortezomib-resistant Plasmodium falciparum 3D7 clone B1a assessed as reduction in parasitemia incubated for 72 hrs by Syto-61 staining dye based flow cytometry analysis; format: functional; conditions: read-out: LD50 (the source's name); in short: as §1
# Plasmodium falciparum [26] = experiment: Antiplasmodial activity against sorbitol synchronized ring stage bortezomib-resistant Plasmodium falciparum 3D7 clone B2a assessed as reduction in parasitemia incubated for 72 hrs by Syto-61 staining dye based flow cytometry analysis; format: functional; conditions: read-out: LD50 (the source's name); in short: as §1
smiles,measurement,setting,value
CC(C)C[C@H](NC(=O)[C@H](CCc1ccccc1)NC(=O)CN1CCOCC1)C(=O)N[C@@H](Cc1ccccc1)C(=O)N[C@@H](CC(C)C)C(=O)[C@@]1(C)CO1,inhibition,Plasmodium falciparum [1],Active
same,inhibition,Plasmodium falciparum [2],Active
same,inhibition,Plasmodium falciparum [3],inactive
CC(=O)N1CCC[C@H]1C(=O)N[C@@H](C)C(=O)N[C@@H](CC(C)C)B(O)O,inhibition,[4],inactive
same,IC50,[5],0.013 µM
same,IC50,[6],3 µM
same,LC50,Plasmodium falciparum [7],0.16 µM
same,IC50,[8],> 10 µM
same,LC50,Plasmodium falciparum [9],1.8 µM
same,IC50,[10],> 10 µM
same,IC50,[11],0.063 µM
same,IC50,[12],2.9 µM
same,selectivity ratio,[13],15
same,IC50,[14],0.32 µM
same,IC50,[15],> 10 µM
same,LC50,Plasmodium falciparum [16],1.5 µM
same,IC50,[17],0.097 µM
CC(C)C[C@H](NC(=O)[C@H](Cc1ccccc1)NC(=O)c1cnccn1)B(O)O [BORTEZOMIB],IC50,[6],0.32 µM
same,LC50,Plasmodium falciparum [7],0.06 µM
same,IC50,[8],1.6 µM
same,inhibition,[18],Active
same,LC50,Plasmodium falciparum [9],0.18 µM
same,inhibition,Plasmodium falciparum [19],Active
same,IC50,[12],0.053 µM
same,inhibition,[20],Active
same,inhibition,[21],Active
same,inhibition,[22],Active
same,inhibition,[23],Active
same,inhibition,[24],Active
same,LC50,Plasmodium falciparum [16],0.12 µM
same,LC50,Plasmodium falciparum [25],1.3 µM
same,LC50,Plasmodium falciparum [26],1.1 µM
